From ChEMBL document CHEMBL4049388, “Facile and efficient access to Androsten-17-(1',3',4')-pyrazoles and Androst-17β-(1',3',4')-pyrazoles via Vilsmeier reagents, and their antiproliferative activity evaluation in vitro” (Eur J Med Chem, 2017) come the findings set out here.

Usually IC50 stands for the concentration at which inhibition is half-maximal. A lower IC50 goes with greater potency.

Data set [1] in a line: Cytotoxicity against human 293T cells assessed as growth inhibition at 10 uM after 72 hrs by SRB assay relative to control. Type of data set: cell-based. The following applies: HEK-293T cells, read-out: GI. The gist of the method:
(§1)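 SRB single-dose screen at 10 μM on 293T, A549, Hela and MCF-7 cells. Results reported as percent inhibitory ratio (mean ± SD).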
(In general: Sulforhodamine B stains cellular protein and so reports cell mass.)

Data set [2] relates to A549. In words: Cytotoxicity against human A549 cells assessed as growth inhibition at 10 uM after 72 hrs by SRB assay relative to control. Conditions: A549, 72 h, read-out: GI. Format: functional. The essentials: as §1
The subject of data set [3] is HeLa. Briefly: Cytotoxicity against human HeLa cells assessed as growth inhibition at 10 uM after 72 hrs by SRB assay relative to control. Type of data set: functional. Conditions: read-out: GI. The gist of the method:
as §1

The test system of data set [4] is MCF7. In words: Cytotoxicity against human MCF7 cells assessed as growth inhibition at 10 uM after 72 hrs by SRB assay relative to control. Conditions: MCF7, 72 h, read-out: GI. Format: functional. The essentials:
as §1

For a further data set, the system named is HEK-293T. Briefly: Cytotoxicity against human 293T cells after 72 hrs by SRB assay. Type of data set: cell-based. The gist of the method: (§2)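 SRB assay on 293T, A549, Hela and MCF-7 cells, with cisplatin as reference control. IC50 calculated for each compound from triplicate assays.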
In data set [5] the test system is A549. In words: Cytotoxicity against human A549 cells after 72 hrs by SRB assay. The following applies: A549, 72 h. Format: functional, cell-based. The essentials:
as §2

For data set [6], the system named is HeLa. Briefly: Cytotoxicity against human HeLa cells after 72 hrs by SRB assay. Type of data set: functional, cell-based. The gist of the method:
as §2

Data set [7] relates to MCF7. Briefly: Cytotoxicity against human MCF7 cells after 72 hrs by SRB assay. Conditions: MCF7, 72 h. Type of data set: functional, cell-based. The essentials:
as §2

For the compound `CC(C)NCc1cn(-c2ccccc2)nc1C1=CC[C@H]2[C@@H]3CC=C4C[C@@H](O)CC[C@]4(C)[C@H]3CC[C@]12C`, in data set [1], the inhibition at 72 h, 10 µM stood at 94.7%. For the same compound, the inhibition of growth at 10 µM was found to be 93.3% with A549 [2], 92.4% in the data set on HeLa [3] and 92.1% with MCF7 [4]. Further, the IC50 came to 7.51 µM in the data set on HEK-293T, 2.87 µM with A549 [5], 3.49 µM in the data set on HeLa [6] and 6.36 µM in the data set with MCF7 [7].

Regarding `CNCc1cn(-c2ccccc2)nc1C1=CC[C@H]2[C@@H]3CC=C4C[C@@H](O)CC[C@]4(C)[C@H]3CC[C@]12C`, in data set [1], the inhibition at 72 h, 10 µM turned out to be 91.6%. Moreover, the inhibition of growth at 10 µM stood at 82.1% with A549 [2], 90.5% in the data set on HeLa [3] and 81.1% in the data set with MCF7 [4]. Also, the 50% inhibitory concentration (IC50) in the data set on HEK-293T came out at 2.11 µM; in the data set with A549 [5], 3.68 µM; in the data set on HeLa [6], 3.86 µM; with MCF7 [7], 6.91 µM.

In the case of `CCCNCc1cn(-c2ccccc2)nc1C1=CC[C@H]2[C@@H]3CC=C4C[C@@H](O)CC[C@]4(C)[C@H]3CC[C@]12C`, the inhibition at 72 h, 10 µM in data set [1] turned out to be 93.7%. In addition, the inhibition of growth at 10 µM was 91.2% in the data set with A549 [2], 93.5% with HeLa [3] and 90.7% in the data set with MCF7 [4]. In addition, the IC50 in the data set with HEK-293T was found to be 7.25 µM; with A549 [5], 1.57 µM; in the data set with HeLa [6] it was 3.61 µM; in the data set on MCF7 [7], 4.29 µM.

With `CC(C)NCc1cn(-c2ccccc2)nc1[C@H]1CC[C@H]2[C@@H]3CCC4C[C@@H](O)CC[C@]4(C)[C@H]3CC[C@]12C` (stereo partly drawn), the inhibition at 72 h, 10 µM in data set [1] worked out at 87.4%. In addition, the inhibition of growth at 10 µM with A549 [2] worked out at 30.6%; in the data set with HeLa [3], 74.1%; in the data set with MCF7 [4] it was 70.8%. The IC50 with HEK-293T came to 1.03 µM; in the data set on HeLa [6], 1.98 µM; with MCF7 [7] it was 7.45 µM.

Turning to `C[C@]12CC[C@H](O)CC1=CC[C@@H]1[C@@H]2CC[C@]2(C)C(c3nn(-c4ccccc4)cc3CNCc3ccccc3)=CC[C@@H]12`, in data set [1], the inhibition at 72 h, 10 µM turned out to be 50.7%. The values for the inhibition of growth at 10 µM with A549 [2], in the data set with HeLa [3] and in the data set on MCF7 [4] were below 10%, below 10% and 25.4%, respectively.

As to `COc1ccccc1NCc1cn(-c2ccccc2)nc1C1=CC[C@H]2[C@@H]3CC=C4C[C@@H](O)CC[C@]4(C)[C@H]3CC[C@]12C`, the inhibition at 72 h, 10 µM in data set [1] is below 10%. Also, the inhibition of growth at 10 µM in the data set with A549 [2] was below 10%; in the data set on HeLa [3], below 10%; in the data set with MCF7 [4] it was 18.1%.

With `CCNCc1cn(-c2ccccc2)nc1[C@H]1CC[C@H]2[C@@H]3CCC4C[C@@H](O)CC[C@]4(C)[C@H]3CC[C@]12C` (stereo partly drawn), in data set [1], the inhibition at 72 h, 10 µM stood at 91.2%. Besides, the inhibition of growth at 10 µM with A549 [2] was 92.4%; with HeLa [3], 88.4%; with MCF7 [4], 88.9%. In addition, the IC50 worked out at 5.29 µM in the data set with HEK-293T, 6.35 µM in the data set on A549 [5], 3.28 µM with HeLa [6] and 3.92 µM in the data set with MCF7 [7].

As for `CCCCNCc1cn(-c2ccccc2)nc1C1=CC[C@H]2[C@@H]3CC=C4C[C@@H](O)CC[C@]4(C)[C@H]3CC[C@]12C`, in data set [1], the inhibition at 72 h, 10 µM amounted to 95.1%. Moreover, the inhibition of growth at 10 µM was found to be 92.9% in the data set on A549 [2], 92.6% in the data set with HeLa [3] and 93.7% with MCF7 [4]. Besides, the IC50 in the data set on HEK-293T is 2.63 µM; in the data set with A549 [5] it was 1.93 µM; in the data set on HeLa [6], 3.37 µM; in the data set with MCF7 [7], 3.18 µM.

On to `CNCc1cn(-c2ccccc2)nc1[C@H]1CC[C@H]2[C@@H]3CCC4C[C@@H](O)CC[C@]4(C)[C@H]3CC[C@]12C` (stereo partly drawn), for which the inhibition at 72 h, 10 µM in data set [1] was determined as 79.2%. Further, the figures for the inhibition of growth at 10 µM with A549 [2], in the data set with HeLa [3] and with MCF7 [4] were below 10%, 41.3% and 45.9%, respectively.

`C[C@]12CC[C@H](O)C[C@@H]1CC[C@@H]1[C@@H]2CC[C@]2(C)[C@@H](c3nn(-c4ccccc4)cc3CO)CC[C@@H]12`: the inhibition at 72 h, 10 µM in data set [1] came out at 18.5%. For the same compound, the figures for the inhibition of growth at 10 µM in the data set on A549 [2], in the data set with HeLa [3] and with MCF7 [4] were below 10%, below 10% and 27.8%, respectively.

With `CCCNCc1cn(-c2ccccc2)nc1[C@H]1CC[C@H]2[C@@H]3CCC4C[C@@H](O)CC[C@]4(C)[C@H]3CC[C@]12C` (stereo partly drawn), the inhibition at 72 h, 10 µM in data set [1] was found to be 91.9%. The results for the inhibition of growth at 10 µM in the data set with A549 [2], in the data set with HeLa [3] and in the data set on MCF7 [4] were 91.5%, 90.3% and 88.6%, respectively. Moreover, the IC50 in the data set on HEK-293T stood at 0.62 µM; with A549 [5], 6.02 µM; with HeLa [6] it was 1.98 µM; in the data set on MCF7 [7] it was 4.84 µM.

For the compound `CCCCNCc1cn(-c2ccccc2)nc1[C@H]1CC[C@H]2[C@@H]3CCC4C[C@@H](O)CC[C@]4(C)[C@H]3CC[C@]12C` (stereo partly drawn), the inhibition at 72 h, 10 µM in data set [1] is below 10%. In addition, the inhibition of growth at 10 µM with A549 [2] was below 10%; in the data set with HeLa [3], 29.3%; in the data set on MCF7 [4] it was 21.9%.

Turning to `C[C@]12CC[C@H]3[C@@H](CCC4C[C@@H](O)CC[C@@]43C)[C@@H]1CC[C@@H]2c1nn(-c2ccccc2)cc1CNCc1ccccc1` (stereo partly drawn), the inhibition at 72 h, 10 µM in data set [1] stood at 60.8%. Moreover, the inhibition of growth at 10 µM amounted to 56.5% with A549 [2], 48.3% with HeLa [3] and 44.4% with MCF7 [4].

In the case of `C[C@]12CC[C@H]3[C@@H](CCC4C[C@@H](O)CC[C@@]43C)[C@@H]1CC[C@@H]2c1nn(-c2ccccc2)cc1CNc1ccccc1` (stereo partly drawn), the inhibition at 72 h, 10 µM in data set [1] came out at 12.5%. Moreover, the inhibition of growth at 10 µM is below 10% in the data set with A549 [2], below 10% in the data set with HeLa [3] and 16.9% with MCF7 [4].
